# Compounds with a hit are over-represented: about 0.9% of the library has one in this group of screens.
# ABCG2 block = blocks JC-1 efflux by human ABCG2 transporter. Q9UNQ0. IgMXP3 cells, flow cytometry. inhibition, % at 6.6 µM. 190,000 compounds, 0.1% hits. AID 1325;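 active = inhibition above 80%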;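 note: 0% = DMSO and 100% = nicardipine control wells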
#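 Incubation: cells with compound and JC-1, 10 min at 25 °C, rotating, no wash / Test system: IgMXP3 (ABCG2) plus far-red-tagged CCRF-Adr (ABCB1) cells / Compound dosing: one concentration, 6.6 µM final / Also added: JC-1 fluorescent substrate / Evaluation: efflux inhibition in percent versus controls / Detection: flow cytometry, 530 nm JC-1 signal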
# ABCB1 inh = blocks JC-1 efflux by human ABCB1 transporter; P08183; CCRF-Adr cells, flow cytometry; inhibition, % at 6.6 µM; 190,000 compounds, 0.067% hits; in the data active = inhibition above about 40%;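 note: 0% = vehicle and 100% = reference inhibitor; higher value means more JC-1 retained so stronger ABCB1 efflux block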
# RGS16-Gao HTS = regulators of human RGS16-Galphao interaction | O15492+P09471 | binding response (% of control), % at 10 µM | bead-based flow cytometry RGS16-Galphao binding, fluorescence; actives lie on both sides | 220,000 compounds, 0.38% hits;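 note: Galphao activated by GDP with aluminum fluoride before binding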
# Target sequence (O15492 whole entry, looked up): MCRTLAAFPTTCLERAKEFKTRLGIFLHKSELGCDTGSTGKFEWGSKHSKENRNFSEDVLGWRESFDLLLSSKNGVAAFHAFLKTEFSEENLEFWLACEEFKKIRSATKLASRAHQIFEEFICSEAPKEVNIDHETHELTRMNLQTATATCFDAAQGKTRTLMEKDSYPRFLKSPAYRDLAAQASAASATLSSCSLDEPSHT
# Target sequence (P09471 whole entry, looked up): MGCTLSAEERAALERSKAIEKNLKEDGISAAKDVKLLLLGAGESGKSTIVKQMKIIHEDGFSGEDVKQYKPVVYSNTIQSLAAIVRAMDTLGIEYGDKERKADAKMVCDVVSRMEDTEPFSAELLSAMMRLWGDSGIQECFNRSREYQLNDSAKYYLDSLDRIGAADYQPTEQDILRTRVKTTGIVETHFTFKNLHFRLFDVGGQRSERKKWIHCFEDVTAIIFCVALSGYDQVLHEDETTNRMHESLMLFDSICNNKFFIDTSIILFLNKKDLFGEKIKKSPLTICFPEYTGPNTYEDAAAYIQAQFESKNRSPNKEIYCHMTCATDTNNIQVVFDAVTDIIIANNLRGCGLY
# RGS8-Gao reg = human RGS8-Galphao interaction regulation; P09471; multiplexed bead flow cytometry, RGS8-Galphao binding; actives lie on both sides; response (percent of control binding), % at 10 µM; 220,000 compounds, 0.34% hits; in the data active = response below about 60% or above about 140%; inactive = in between;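 note: Galphao activated as the GDP aluminium fluoride complex binding bead-coupled RGS8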
# Target sequence (P09471 whole entry, looked up): as above
# RGS4-Gao reg = modulates binding of RGS4 to human Galphao | 220,000 compounds, 0.33% hits | Multiplexed bead flow cytometry; actives lie on both sides | binding response (% of control), % at 10 µM; in the data active = binding response below about 49% or above about 150%; inactive = in between;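 note: fluorescent Galphao activated with aluminum fluoride binding bead-coupled RGS4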
# RGS7-Gao = regulators of human RGS7-Galphao interaction | P09471 | Multiplexed bead flow cytometry, RGS7-Galphao binding; actives lie on both sides | binding response (% of control), % at 10 µM | 220,000 compounds, 0.35% hits | AID 1439; in the data active = binding response below about 49% or above about 150%; inconclusive = no clear call, values can overlap the other calls; inactive = in between;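 note: fluorescent Galphao held in activated GDP-AlF4 state binding bead-coupled RGS7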
# RGS-Gao = regulators of human RGS4-Galphao interaction; shares compounds with RGS16-Gao HTS; multiplexed bead flow cytometry, RGS–Galpha-o binding; RGS4–Galpha-o binding response, % at 10 µM; 1,600 compounds, 99% hits;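 note: fluorescently labeled Galpha-o bound to GDP with aluminium fluoride binding biotinylated RGS beads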
# Biotin-avidin = counter-screen: compounds disrupting biotin binding to avidin beads | shares compounds with RGS16-Gao HTS | streptavidin beads, fluorescein-biotin binding, flow cytometry | inhibition, % at 10 µM | 1,700 tested, under 10 active;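 active = inhibition above 50%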;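 note: median green fluorescence of gated singlet beads compared with DMSO control wells; 0% = DMSO wells and 100% = complete loss of bead fluorescence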
# RGS8-Gao single = RGS8-Galphao interaction regulation, single point confirmation | shares compounds with RGS16-Gao HTS | binding response (% of control), % at 10 µM | AID 1836 | bead-based flow cytometry RGS8-Galphao binding, fluorescence; actives lie on both sides | 1,700 compounds, 3% hits; in the data active = binding response below about 72% or above about 130%; inactive = in between;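 note: Galphao activated as GDP AlF4 complex before binding bead RGS8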
# RGS7-Gao single = confirmation of regulators of human RGS7-Galphao interaction. shares compounds with RGS16-Gao HTS. bead-based flow cytometry RGS7-Galphao binding; actives lie on both sides. response (percent of control binding), % at 10 µM. 1,700 compounds, 7.8% hits; in the data active = response below about 75% or above about 130%; inactive = in between;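 note: fluorescent Galphao activated with GDP and aluminum fluoride binding bead-coupled RGS7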
# RGS16-Gao conf = confirmation of regulators of human RGS16-Galphao interaction. shares compounds with RGS16-Gao HTS. bead-based flow cytometry, RGS16-Galphao binding; actives lie on both sides. response (% of control binding), % at 10 µM. 1,700 compounds, 4% hits. AID 1838; in the data active = response below about 74% or above about 130%; inactive = in between;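 note: Galphao activated as the GDP aluminium fluoride complex binding bead-coupled RGS16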
# RGS4-Gao confirm = confirmation of regulators of human RGS4-Galphao interaction; 1,700 compounds, 4% hits; binding response (% of control), % at 10 µM; RGS4-Galphao binding, multiplexed bead flow cytometry; actives lie on both sides; AID 1840; shares compounds with RGS16-Gao HTS; in the data active = binding response below about 74% or above about 130%; inactive = in between
# RGS19-Gao single = RGS19-Galphao interaction regulation, single point confirmation | response (percent of control binding), % at 10 µM | 1,700 compounds, 5% hits | AID 1841 | shares compounds with RGS16-Gao HTS | bead-based flow cytometry RGS19-Galphao binding; actives lie on both sides; in the data active = response below about 50% or above about 160%; inactive = in between;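 note: 100% = no compound control and 0% = blank background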
# * hit, by the source's call; i = inactive; ? = inconclusive; / = no result given; + = active, no number; [ ] = another dose, or the depositor's remark. Unless noted, the rule behind the calls is not given here.
SMILES,ABCG2 block,ABCB1 inh,RGS16-Gao HTS,RGS8-Gao reg,RGS4-Gao reg,RGS7-Gao,Biotin-avidin,RGS8-Gao single,RGS7-Gao single,RGS16-Gao conf,RGS4-Gao confirm,RGS19-Gao single,others
CCOC(=O)C(CSCC(=O)c1ccc(Br)cc1)NC(=O)OC(C)(C)C (configuration not stated),3,1,106,101,101,104,/,/,/,/,/,/,
CC(C)(C)Nc1nc(Oc2ccc(=O)n(-c3ccccc3)n2)nc(N2CCOCC2)n1,0,1,/,/,/,/,-1,100,103,101,101,98,
O=C(CSC1CC(=O)N(c2ccc(C(=O)O)cc2)C1=O)Nc1ccc(Cl)cc1 (configuration not stated),0,0,109,99,123,241*[activator],-1,105,96,104,103,114,RGS-Gao=123*
Cc1ccc(-c2ccc(/C=C3\C(=O)ON=C3c3ccccc3)o2)c([N+](=O)[O-])c1,-2,0,74,70,99,91,/,/,/,/,/,/,
O=[N+]([O-])c1cccc2c(N3CCCC3)ccnc12,2,0,104,103,100,?,/,/,/,/,/,/,
Cc1nc2ccccc2cc1C(=O)Nc1ccccc1Cl,1,0,150,140,148,157*[activator],0,101,104,100,102,100,RGS-Gao=148*
COC(=O)c1c(NC(=S)Nc2ccc(C(=O)N3CCOCC3)cc2)sc2c1CCC2,3,1,106,105,100,96,/,/,/,/,/,/,
COCCn1c(C)cc(C(=O)COC(=O)c2ccc3ncsc3c2)c1C,5,1,-53*,47*,-46*,15*,1,94,98,85,81,128,
COc1cc(C)ccc1OCCOCCOc1ccccc1[N+](=O)[O-],17,1,87,96,91,95,/,/,/,/,/,/,
COc1ccc2ncc(OC(C)=O)cc2c1,2,0,114,108,99,101,/,/,/,/,/,/,
O=C(NNc1ccc(Cl)nn1)c1ccc(Cl)cc1,-6,0,102,102,102,100,/,/,/,/,/,/,
Cc1ccc(C)c(S(=O)(=O)N2CCN(CC(=O)NC(=O)NCc3ccco3)CC2)c1,0,0,98,100,103,99,/,/,/,/,/,/,
COc1ccc(OC)c(S(=O)(=O)N2CCC(C(=O)NCCc3ccc(OC)c(OC)c3)CC2)c1,4,0,/,/,/,/,2,102,103,106,102,117,
Cc1ccnn1Cc1cc(C(=O)O)c2ccccc2n1,0,0,106,99,102,?,/,/,/,/,/,/,
Cc1ccc(NC(=O)CN(C)CC(=O)Nc2ccc(N3CCOCC3)cc2)c([N+](=O)[O-])c1,9,2,111,108,104,106,/,/,/,/,/,/,
CCn1c(P(C)(=O)O)nc2cc(NC(=O)c3ccccc3Cl)ccc21,1,0,101,102,102,98,/,/,/,/,/,/,
Cc1cc(NC(=O)CSc2nc(C(C)C)nc3sc(C)c(C)c23)no1,24,2,102,100,98,101,/,/,/,/,/,/,
CN1CCN(C(CNS(=O)(=O)c2ccc(F)cc2)c2cccnc2)CC1 (configuration not stated),5,0,99,100,102,102,/,/,/,/,/,/,
Cc1ccc(OCC(=O)NNC(=O)C2CCCO2)c(C)c1 (configuration not stated),-3,0,105,101,105,109,/,/,/,/,/,/,
C[C@H](NC(=O)c1nc[nH]c1C(=O)NCc1ccccc1)C(=O)OC(C)(C)C,2,0,34,42*,39*,26*,0,103,96,99,96,99,
Cc1c(Br)c(=O)oc2c(Br)c(O)c(O)cc12,-2,-1,16*,42*,52,53,-1,93,93,92,91,87,RGS-Gao=52*
CS(=O)(=O)N(CC(=O)Nc1cccnc1)c1ccc2c(c1)OCCO2,2,0,140,109,109,101,/,/,/,/,/,/,
CC(=O)Oc1ccc2c(=O)c(Oc3ccccc3)c(C)oc2c1OC(C)=O,-6,-1,-3,54*,49*,43*,-1,96,94,94,95,93,
COc1ccc(-n2cc(CNCC3CC(=O)N(C4CC4)C3)c(-c3ccccc3Cl)n2)cc1 (configuration not stated),5,1,106,107,102,98,/,/,/,/,/,/,
Cc1ccc2nc(N(CCCN(C)C)C(=O)c3ccco3)sc2c1,52,18,+[activator],237*[activator],+[activator],+[activator],0,101,93,100,98,101,
SMILES,ABCG2 block,ABCB1 inh,RGS16-Gao HTS,RGS8-Gao reg,RGS4-Gao reg,RGS7-Gao,Biotin-avidin,RGS8-Gao single,RGS7-Gao single,RGS16-Gao conf,RGS4-Gao confirm,RGS19-Gao single,others
O=S(=O)(N1CCCCC1)N1CCN(c2ccccc2F)CC1,2,0,119,104,105,156*[activator],12,104,108,107,108,93,RGS-Gao=105*
CCn1cc(CCC(=O)O)c(C)n1,1,0,158,146*[activator],142,143,-1,100,101,101,101,104,RGS-Gao=142*
O=S(=O)(NCc1ccccc1)c1ccc2c(c1)OCCO2,-1,0,/,/,/,/,1,101,104,100,102,109,
COc1ccc(S(=O)(=O)c2ccc(OC)cc2)cc1,1,0,103,102,101,99,/,/,/,/,/,/,
Cn1nc(Oc2nc(N3CCOCC3)nc(N3CCOCC3)n2)ccc1=O,5,1,-35,12*,-23*,-4.9*,0,101,95,99,98,94,
CCN(c1ccccc1)S(=O)(=O)c1ccc(Cl)c(NC(=O)CN2C(=O)NC3(CCCC3)C2=O)c1,/,/,101,103,104,?,/,/,/,/,/,/,
CCOc1ccc(C(=O)NC(=S)Nc2ccccc2N2CCOCC2)cc1Br,17,3,129,105,101,96,/,/,/,/,/,/,
